Apaf1 activ – activators of human Apaf-1 apoptosome; Apaf-1 apoptosome caspase-3 activation, DEVD-Rh110 fluorescence; active compounds read low; hit rate 0.31% among 330,000; O14727; AID 489031; activity change, negative = activation, % at 20 µM;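 active = activity change at or below -40% at 20 µM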
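Assay system – biochemical Apaf-1 apoptosome reconstitution · Medium – 20 mM HEPES buffer, pH 7.5, containing CHAPS and BSA · Incubation – 30 min preincubation, 50 min reaction, room temperature · Measured by – Caspase-3-released Rh110 fluorescence, 540 nm emission, 480 nm excitation · Read-out – Caspase-3 cleavage activity downstream of Apaf-1 activation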
Rh110 interf act – counter-screen for Apaf-1 activators: fluorescence interference | shares compounds with Apaf1 activ | fluorescence interference (activity change), % at 20 µM, hits read low | 980 tested, under 10 active | AID 504616 | Rh110 fluorescence interference, quenched caspase reaction, Ex480/Em540;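 active = mean activity change at or below -40% when tested at 20 µM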
Apaf-1 act conf2 – Apaf-1 (human) activation, single-dose confirmed | AID 504617 | shares compounds with Apaf1 activ | reconstituted apoptosome caspase-3 activity, DEVD-Rh110 fluorescence; active compounds read low | hit rate 5% among 980 | activity change, negative = activation, % at 20 µM;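 active = mean activity change at or below -40%, meaning activation of 40% or more, at 20 µM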
An asterisk follows results filed as active. A selection follows.

`OC(c1cc(C(F)(F)F)nc2c(C(F)(F)F)cccc12)C1CCCCN1` (stereo unspecified) gave Apaf1 activ 48.
Screening CN(CC(=O)NCc1ccccc1)CC(=O)Nc1ccc(Cl)c(C(F)(F)F)c1 returned Apaf1 activ 53.
O=C(Cn1c(-c2ccccn2)nc2ccccc21)N/N=C/c1ccccn1 was read as Apaf1 activ -44*, Rh110 interf act 0 and Apaf-1 act conf2 10.
`CCc1ccccc1NC(=O)CCS(=O)(=O)c1ccc(OC)cc1` gave Apaf1 activ -117*, Rh110 interf act 0 and Apaf-1 act conf2 -3.
`CCCCCCc1cc2cc(-c3nnc(-c4cc(OC)c(OC)c(OC)c4)o3)c(=O)oc2cc1O` gave Apaf1 activ 63.
`COc1ccc(NC(=O)CN2CCC(C)CC2)cc1` gave Apaf1 activ -52*, Rh110 interf act -1 and Apaf-1 act conf2 3.
Screening COc1cc(C)c2c(c1C=O)Oc1c(c(C)c(O)c3c1C(O)OC3=O)OC2=O (stereo unspecified) returned Apaf1 activ 56.
`CCCCN(C)C1=CC2=CC(=C(C#N)C#N)CCC2CC1` (stereo unspecified) gave Apaf1 activ -76*, Rh110 interf act -659* and Apaf-1 act conf2 -40.
For Cn1c(Cc2ccccc2)n[nH]c1=S the results were Apaf1 activ 42.
For CSc1ncccc1C(=O)NCCc1ccc(Cl)cc1 the results were Apaf1 activ -99*, Rh110 interf act -2 and Apaf-1 act conf2 9.
`COc1ccc(Cn2c(SCc3ccccc3C)nc3cc(OC)c(OC)cc3c2=N)cc1` gave Apaf1 activ 70.
O=[N+]([O-])c1ccc(N/N=C/c2ccc(O)c(O)c2O)c(S(=O)(=O)N2CCOCC2)c1 was read as Apaf1 activ 63.
For Cc1cnc(NC(=O)C2=C(O)c3ccccc3S(=O)(=O)N2C)s1 the results were Apaf1 activ -2.
COc1ccccc1C(CNC(=O)c1ccc(S(=O)(=O)NCc2ccco2)cc1)N(C)C (stereo unspecified) was read as Apaf1 activ -53*, Rh110 interf act 12 and Apaf-1 act conf2 6.
COc1cccc(/C=N/NC(=O)CCn2nnc3ccccc32)c1 was read as Apaf1 activ -70*, Rh110 interf act 1 and Apaf-1 act conf2 6.
`Cc1c(NC(=O)CSc2ccc3c(c2)OCCO3)c(=O)n(-c2ccccc2)n1C` gave Apaf1 activ -46*, Rh110 interf act 11 and Apaf-1 act conf2 9.
C#CCOCCOCCOCCNc1nc(N2CCN(C(=O)CCCCCCCCCCNC(=O)Cn3cc(CCCCCN)nn3)CC2)nc(N2CCN(C(=O)CCCCCCCCCCNC(=O)Cn3cc(CCCCCN)nn3)CC2)n1 was read as Apaf1 activ 65.
CC(=O)c1ccc2c(c1)C1C=CCC1C(c1ccncc1)N2 (stereo unspecified) was read as Apaf1 activ 60.
Screening CNC[C@@H]1Oc2ccc(NS(=O)(=O)c3ccc(Cl)cc3)cc2C(=O)N([C@H](C)CO)C[C@@H]1C returned Apaf1 activ 45.
Screening Fc1ccccc1NC(=S)Nc1cccc2cnccc12 returned Apaf1 activ 97.
Cc1cccc(-c2nnc3sc(-c4ccccc4C)nn23)c1 was read as Apaf1 activ -49*, Rh110 interf act 6 and Apaf-1 act conf2 26.
CCC(C)n1c(NC(=O)c2ccccc2)c(C#N)c2nc3ccccc3nc21 (stereo unspecified) was read as Apaf1 activ 93.
`Cc1ccccc1Nc1cc2ccccc2c(=O)[nH]1` gave Apaf1 activ 96.
For CCCCn1c(NC(=O)c2ccc(Br)o2)c(S(=O)(=O)c2ccccc2)c2nc3ccccc3nc21 the results were Apaf1 activ 71.
`CCC(=O)NC1=C(Cl)C(=O)C(NC(=O)CC)=C(Cl)C1=O` gave Apaf1 activ 71.
CCOC(=O)Cc1csc(N/C(=N/S(=O)(=O)c2ccc(Cl)cc2)c2ccccc2)n1 was read as Apaf1 activ 63.
Screening Cc1ccc(S(=O)(=O)NCc2ccc3c(c2)cc(C)n3C)cc1 returned Apaf1 activ 51.
For CCN(CC)c1ccc(/C=N/N2CCN(Cc3ccccc3)CC2)c(O)c1 the results were Apaf1 activ -50*, Rh110 interf act 0 and Apaf-1 act conf2 14.
Screening CCOc1cc(/C=N/NC(=O)C(=O)NCCCOC(C)C)cc(Br)c1O returned Apaf1 activ -173*, Rh110 interf act 0 and Apaf-1 act conf2 12.
`CCN1CCN(CCc2nc3cc(NC(=O)COc4ccccc4)ccc3n2C)CC1` gave Apaf1 activ 51.
`Cc1cc(C)nc(N/N=C/c2ccc(N3CCOCC3)cc2)n1` gave Apaf1 activ -68*, Rh110 interf act 9 and Apaf-1 act conf2 13.
Screening CN1CCN(S(=O)(=O)c2ccc(SCCOc3ccc(Cl)cc3)nc2)CC1 returned Apaf1 activ 51.
O=C(NC1CC1)C1=C[C@H](c2ccc(C(F)(F)F)cc2)C[C@H](OCCCCO)O1 was read as Apaf1 activ 50.
For CCN1/C(=C/c2ccc3ccccc3[n+]2CC)C=Cc2ccccc21 the results were Apaf1 activ 41.
Cc1ccc(O)c([C@H](CCN(C(C)C)C(C)C)c2ccccc2)c1 was read as Apaf1 activ 1.
Screening C/C(=N\NC(=O)Cc1cc(=O)[nH][nH]1)c1cccc([N+](=O)[O-])c1 returned Apaf1 activ 51.
COCCNC(=O)c1c[nH]c2ccc(S(=O)(=O)N(C)c3ccc(C)c(C)c3)cc2c1=O was read as Apaf1 activ -68*, Rh110 interf act 19 and Apaf-1 act conf2 19.
For CCN1/C(=C/C=C/c2oc3ccc4ccccc4c3[n+]2CC)Oc2ccc3ccccc3c21 the results were Apaf1 activ 76.
For C#CCOCCOCCOCCNc1nc(N2CCN(C(=O)C([C@@H](C)O)n3cc([C@@H](N)CCCCN)nn3)CC2)nc(N2CCN(C(=O)[C@H](CCCCN)n3cc([C@@H](N)CC(N)=O)nn3)CC2)n1 (stereo partly specified) the results were Apaf1 activ 51.
For Cc1noc(C)c1C(=O)OC(C(=O)NC1CCCC1)c1ccc(F)cc1 (stereo unspecified) the results were Apaf1 activ -52*, Rh110 interf act 7 and Apaf-1 act conf2 5.
`CC(=O)N1CCn2c3c(c(=O)c4cc(C)ccc42)CCC31` (stereo unspecified) gave Apaf1 activ 73.
`Cc1cccc(CNc2ncnc3ccc(-c4ccc5c(c4)OCCO5)cc23)c1` gave Apaf1 activ 42.
For CC(C)(C)c1ccc(/C=C(\C#N)C(=O)Nc2ccccn2)cc1 the results were Apaf1 activ -186*, Rh110 interf act 2 and Apaf-1 act conf2 21.
For COc1ccc(NC(=O)NNc2cc(N3CCOCC3)nc(N3CCOCC3)n2)cc1 the results were Apaf1 activ 52.
Screening C#CCOCCOCCOCCNc1nc(N2CCN(C(=O)CCCCCCCCCCNC(=O)[C@H](CCCCN)n3cc(C)nn3)CC2)nc(N2CCN(C(=O)CCCCCCCCCCNC(=O)[C@H](CCCCN)n3cc(CCCC(=O)O)nn3)CC2)n1 returned Apaf1 activ 63.
COC(=O)CCC(=O)OC1(C)C(=O)C2=CN(CCCOC(C)C)C(c3ccc(OC)cc3)=CC2=C(Br)C1=O (stereo unspecified) was read as Apaf1 activ 79.

From PubChem BioAssay
